# Shown are actives, neighbours in structure and some others; about 2.9% of the full set was active somewhere.
# MC4R antagonist – blocks human MC4R cAMP signaling. P32245. inhibition, % at 6.5 µM. AID 540295. MC4R-expressing cells, MTII-stimulated cAMP, LANCE TR-FRET. 360,000 tested, 0.48% active;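 active = inhibition above its plate's cutoff, the mean of tested wells on that plate plus 3 SD, cut at about 29% in these data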;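 note: 0% = Melanotan II alone and 100% = Melanotan II plus saturating MCL0020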
# Target sequence (P32245 whole entry, looked up): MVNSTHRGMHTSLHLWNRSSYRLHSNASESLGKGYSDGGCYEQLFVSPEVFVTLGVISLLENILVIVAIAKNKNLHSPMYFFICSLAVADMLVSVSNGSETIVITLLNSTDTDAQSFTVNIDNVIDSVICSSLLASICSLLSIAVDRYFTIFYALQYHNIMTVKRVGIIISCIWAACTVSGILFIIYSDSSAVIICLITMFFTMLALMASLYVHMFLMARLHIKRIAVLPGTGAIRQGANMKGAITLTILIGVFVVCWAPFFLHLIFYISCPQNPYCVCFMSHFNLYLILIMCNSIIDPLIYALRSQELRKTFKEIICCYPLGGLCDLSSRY
#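 Material: U2OS-MC4R stable cell line | Reagent: Melanotan II challenge after compound preincubation | Doses: One concentration, 6.5 µM nominal | Incubation: 30-min compound preincubation, 1-h Melanotan II challenge, 1-h detection, room temperature | Signal: TR-FRET cAMP assay | Replicates: One well per compound, no replicates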
# GalR3 antagonist – antagonists of human GalR3; O60755; 360,000 tested, 0.44% active; AID 651719; inhibition, % at 3 µM; HEK293 GalR3-CNG cAMP membrane potential fluorescence; galR3 body fused to GalR1 C-terminus;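 active = inhibition above the screen-wide average plus 3 SD, cut at about 13% in these data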;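 note: forskolin and galanin both at EC90 stimulate the cells; cAMP rise reported by CNG channel membrane potential dye signal; 0% = forskolin plus galanin with DMSO and 100% = forskolin alone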
# TAG inh – triacylglycerol accumulation inhibition; 230,000 tested, 0.66% active; inhibition, % at 12.5 µM; AID 651582; H9c2 cells, Nile Red lipid (TAG) fluorescence; cells loaded with 200 µM oleic acid;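 active = pattern-corrected inhibition of lipid staining of at least 50% with the nuclear-stain viability signal not falling by more than 50%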;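 note: 0% = DMSO wells and 100% = triacsin C control wells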
# Calb FLC – affects C. albicans growth with fluconazole | C. albicans CaCi-2 + fluconazole, Alamar Blue growth, 48 h | growth inhibition, % (no concentration beside the values) | 300,000 tested, 0.57% active;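 active = growth inhibition above about 58% in most replicates, limit read from the data, passing the limit was not always enough; inconclusive = exactly half the replicates above a set limit; inactive = most replicates below a set limit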;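 note: all wells also contain fluconazole at 8 µg/ml as a sub-toxic cotreatment; 0% = median of DMSO wells and 100% = median of geldanamycin control wells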
# MC4R barr agon – activates human MC4R beta-arrestin recruitment; U2OS MC4R beta-arrestin complementation, luminescence; percent of melanotan II response, DMSO zero; 360,000 tested, 0.98% active; activation, % at 8.9 µM;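 active = activation above a per-plate cutoff, the mean activation of sample wells on that plate plus 3 SD, cut at about 8% in these data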
# Efflux pump inh – blocks antifungal efflux pumps in multiplex yeast assay | S. cerevisiae Candida pump triplex, Nile Red efflux | inhibition, % at 10 µM | 330,000 tested, 0.44% active;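 active = plate passing quality check with inhibition over a set limit, or well fluorescence over plate mean plus 4 SD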;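 note: Nile Red retained in pooled yeast measured as flow cytometry median fluorescence; 0% = buffer negative control and 100% = Enniatin B positive control; higher means more Nile Red kept so more efflux inhibition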
# GalR3 antag conf – GalR3 (human) antagonism, confirmation; HEK293 GalR3 CNG cAMP biosensor, membrane potential fluorescence; galR3 fused to GalR1 carboxy tail; challenged with forskolin and galanin at EC90; 1,600 tested, 59% active; shares compounds with GalR3 antagonist; inhibition, % at 3 µM;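 active = inhibition above the primary screen's cutoff, the mean inhibition of all screened compounds plus 3 SD, cut at about 13% in these data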;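 note: 0% = forskolin plus galanin and 100% = forskolin alone with DMSO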
# CNG parental – acts as nonspecific agonist in parental HEK-CNG cells; shares compounds with GalR3 antagonist; HEK293-CNG parental cells, cAMP membrane potential fluorescence; normalised: DMSO wells 0%, forskolin wells 100%; activation, % at 3 µM; 1,600 tested, 10% active; AID 652268; in the data active = activation above about 1.3%
# Active calls of the source: *; ? = inconclusive; · = no result shown.
SMILES,MC4R antagonist,GalR3 antagonist,TAG inh,Calb FLC,MC4R barr agon,Efflux pump inh,GalR3 antag conf,CNG parental
CCCCn1c(SCC(=O)NCc2ccco2)nc2c(sc3ccccc32)c1=O,-2,-5,·,1,4,1,·,·
CCCCNC(=O)C1(C)CCN1C(=O)c1ccc2c(c1)C(C)(C)CCC2(C)C (stereo not given),5,-6,12,·,-1,·,·,·
CCOc1cc(/C=N/NC(N)=O)cc(Br)c1OCC(=O)Nc1ccccc1C,-4,69*,25,3,-1,0,40*,0
CC(=O)Nc1cccc(C(=O)/C=C/c2ccc(Br)cc2)c1,-10,15*,·,-12,-2,0,30*,0
Cc1c(C(=O)NCc2ccccc2C(F)(F)F)sc(=O)n1Cc1ccc2c(c1)OCO2,13,0,-6,·,0,·,·,·
COc1ccc(OC[C@@H](O)CNC(=O)c2cccc3c2C(=O)c2ccc(Cl)cc2S3(=O)=O)cc1,-26,78*,-13,·,-1,0,58*,0
Nc1ncnc2c(C3OC(CO)C(O)C3O)scc12 (stereo not given),0,61*,119,·,-1,·,47*,0
Cc1nc(CN(C)C(=O)c2cc(COc3ccc4ncccc4c3)on2)cs1,21,68*,-8,-2,-2,0,108*,0
O=C(CSc1nnc(Cn2nnc3ccccc32)o1)N(Cc1ccc(Cl)cc1)c1ccccc1,-2,97*,-60,-7,0,0,102*,0
COC(=O)C1=C(C)N(Cc2ccccc2C(F)(F)F)C(=NCc2ccc(C(F)(F)F)cc2)NC1c1cccc(F)c1 (stereo not given),·,-8,·,·,·,·,·,·
O=C(CSC1=NCCS1)N1CCN(c2ccc(Cl)cc2)CC1,3,45*,12,-14,-1,0,46*,0
